Assay results collected from several papers.
Compare with care: the assays were run in different laboratories. pIC50: −log10 of the molar value.
Observed: cell growth or viability

| Compound | cell line | method | time | measurement | result |
| --- | --- | --- | --- | --- | --- |
| CC1=C(O)C(=O)C=C2C1=CC=C1[C@@]2(C)CC[C@@]2(C)[C@@H]3C[C@](C)(C(=O)OCCO)CC[C@]3(C)CC[C@]12C | AGS | MTT | 48 h | pIC50 | 6.33 |
| Cc1ncn2c(=O)n(C)nnc12 | U-87 MG | resazurin | 7 days | pIC50 | 5.52 |
| CCN1CCN(c2ccc(Nc3cc(N(C)C(=O)Nc4c(Cl)c(OC)cc(OC)c4Cl)ncn3)cc2)CC1 | JMSU-1 | ATP luminescence | 96 h | pIC50 | 7.59 |
| CC(=O)Nc1nc(C)c(-c2csc(Nc3ccccc3)n2)s1 | MEF | MTT | 72 h | pIC50 | 4.67 |
| O=C1NC(=NCc2cccs2)S/C1=C\c1ccc2ncccc2c1 | EKVX |  |  | pIC50 | < 5.00 |
| CC1=C(O)C(=O)C=C2C1=CC=C1[C@@]2(C)CC[C@@]2(C)[C@@H]3C[C@](C)(C(=O)OCCCBr)CC[C@]3(C)CC[C@]12C | AGS | MTT | 48 h | pIC50 | 6.44 |
| O=c1[nH]cc(S(=O)(=O)Nc2cccc(-c3nnc(-c4cccc(Cl)c4)o3)c2)c(=O)[nH]1 | PC-9 | MTT | 24 h | pIC50 | 5.96 |
| CCCCCCCCCCCC(=O)Oc1c(C)c(O)c(C(=O)/C=C/c2ccccc2)c(OC)c1C | KKU-M213 | SRB | 72 h | pIC50 | < 4.30 |
| CC1=C(O)C(=O)C=C2C1=CC=C1[C@@]2(C)CC[C@@]2(C)[C@@H]3C[C@](C)(C(=O)OCCCOc4ccccc4)CC[C@]3(C)CC[C@]12C | AGS | MTT | 48 h | pIC50 | 5.87 |
| Cc1cnc(NC2CCOCC2)nc1-n1cnc(C(=O)NC(CN)c2cc(F)cc(Cl)c2)c1 (centres unmarked) | JVM13 | MTS |  | pIC50 | 5.57 |
| CC1=C(O)C(=O)C=C2C1=CC=C1[C@@]2(C)CC[C@@]2(C)[C@@H]3C[C@](C)(C(=O)OCCCCCCCO)CC[C@]3(C)CC[C@]12C | AGS | MTT | 48 h | pIC50 | 6.39 |
| COc1cccc2c1C(=O)c1c(O)c3c(c(O)c1C2=O)C[C@@](O)(C(=O)CO)C[C@@H]3O[C@H]1C[C@H](N)[C@H](O)[C@H](C)O1 | ChaGo-K-1 | MTT | 48 h | IC50 | 0.65 µg/mL |
| COc1c(C)c(OC)c2c(c1C)OC(c1ccccc1)CC2=O (centres unmarked) | KKU-M213 | SRB | 72 h | pIC50 | < 4.30 |
| C#CCSc1nc(Sc2nnnn2-c2ccccc2)c2nnn(Cc3ccc(OC)cc3)c2n1 | Raji | MTS | 6 days | pIC50 | 5.48 |
| CC1=C(O)C(=O)C=C2C1=CC=C1[C@@]2(C)CC[C@@]2(C)[C@@H]3C[C@](C)(C(=O)OCCCCO)CC[C@]3(C)CC[C@]12C | AGS | MTT | 48 h | pIC50 | 6.46 |
| COc1cc(/C=C2\SC(=O)NC2=O)ccc1OCc1ccc(Cl)cc1Cl | MEF | MTT | 72 h | pIC50 | 5.07 |
| C=CC(=O)Nc1cc(Nc2nccc(-c3cn(C4CC4)c4ccccc34)n2)c(OC)cc1N(C)CCN(C)C | PC-9 | ATP luminescence | 72 h | pIC50 | 8.39 |
| CC(C)[C@H](N)c1nc2cc(-c3ccncc3F)sc2c(=O)[nH]1 | SHP77 | MTT |  | pIC50 | 6.12 |
| CC1=C(O)C(=O)C=C2C1=CC=C1[C@@]2(C)CC[C@@]2(C)[C@@H]3C[C@](C)(C(=O)OCCCCCO)CC[C@]3(C)CC[C@]12C | AGS | MTT | 48 h | pIC50 | 6.37 |
| CCSC(=O)c1ncn2c(=O)n(C)nnc12 | U-87 MG | resazurin | 7 days | pIC50 | 4.19 |
